Assay results reported in ChEMBL document CHEMBL3351346, “Design, synthesis, structure-function relationship, bioconversion, and pharmacokinetic evaluation of ertapenem prodrugs” (J Med Chem, 2014).
Blank lines part the entries; values can stand above or below the compound they belong to.

Key:
[1] = AUC (0 to 8 hrs) in fasted Sprague-Dawley rat at 4.41 mg/kg dosed through intraduodenal route by LC-MS/MS method; assay type: ADME, organism-based; set-up: time < 8 hr, dose 4.41 mg/kg, route intraduodenal; details: plasma
Outline: (§1)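 Prodrugs were given intraduodenally to bypass stomach acid. Plasma was sampled at intervals over 8 h, and parent prodrug, the two monoester metabolites and ertapenem were quantified by LC-MS/MS. The lower limit of quantitation was 5 nM. AUC(0–8) was used, and it differed from AUC(0–∞) by ±20%. Vehicles were 30% Captisol or 0.5% methylcellulose, as solution or suspension depending on compound.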

[2] = Stability in pH 7.4 phosphate buffer assessed as compound remaining at 50 uM after 3 hrs by LC-MS/MS method; assay type: physicochemical; details: read-out: Stability
[3] = Stability in pH 6.5 simulated gastrointestinal fluid assessed as compound remaining at 50 uM after 3 hrs by LC-MS/MS method; assay type: ADME; details: read-out: Stability
Outline: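 Compounds at 50 μM were incubated in fasted-state simulated intestinal fluid (FaSSIF, pH 6.5) for over 3 h. Percent remaining was determined by LC-MS/MS.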

[4] = tested on: Canis familiaris; assay: Oral bioavailability in fasted Beagle dog assessed as assessed as ertapenem and monoetser metabolites level at 10 mg/kg dosed through intraduodenal route by LC-MS/MS method; assay type: ADME, organism-based, Canis lupus familiaris; details: in vivo
Outline: (§2)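 Total absorption followed intraduodenal dosing with LC-MS/MS of plasma over 8 h. It was calculated as the combined dose-normalized AUC of circulating parent prodrug, ertapenem and two monoesters, divided by dose-normalized AUC of ertapenem given iv. Vehicle was 30% Captisol or 0.5% methylcellulose.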

[5] = tested on: Rattus norvegicus; assay: AUC (0 to 8 hrs) in fasted Sprague-Dawley rat assessed as 8-OH, C-3 ester level at 4.41 mg/kg dosed through intraduodenal route by LC-MS/MS method; assay type: ADME, organism-based, Plasma; set-up: time < 8 hr, dose 4.41 mg/kg, route intraduodenal; details: in vivo, other; outline: as §1
[6] = tested on: Canis familiaris; assay: AUC (0 to 8 hrs) in fasted Beagle dog at 10 mg/kg dosed through intraduodenal route by LC-MS/MS method; assay type: ADME, organism-based, Canis lupus familiaris, Plasma; set-up: time < 8 hr, dose 10 mg/kg, route intraduodenal; details: in vivo, other, 8 h; outline: as §1
[7] = Stability in pH 2.0 simulated gastric fluid assessed as compound degradation to beta-lactam ring open products at 1 uM after 60 mins by LC-MS/MS method; assay type: ADME; details: read-out: Drug degradation
Outline: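 Incubation was in simulated gastric fluid (SGF, pH 2.0) for 60 min, with loss to the β-lactam ring-opened product measured by LC-MS/MS.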

[8] = tested on: Rattus norvegicus; assay: Oral bioavailability in fasted Sprague-Dawley rat assessed as ertapenem and monoetser metabolites level at 4.41 mg/kg dosed through intraduodenal route by LC-MS/MS method; assay type: ADME, organism-based; details: in vivo; outline: as §2
[9] = tested on: Rattus norvegicus; assay: Oral bioavailability in fasted Sprague-Dawley rat assessed as ertapenem level at 4.41 mg/kg dosed through intraduodenal route by LC-MS/MS method; assay type: ADME, organism-based; details: in vivo
Outline: (§3)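 After intraduodenal dosing, plasma over 8 h was analysed by LC-MS/MS. Bioavailability was calculated as dose-normalized AUC of ertapenem formed from the prodrug divided by dose-normalized AUC of ertapenem dosed iv. Vehicle was 30% Captisol or 0.5% methylcellulose.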

[10] = tested on: Canis familiaris; assay: AUC (0 to 8 hrs) in fasted Beagle dog assessed as 8-OH, benzoate ester level at 10 mg/kg dosed through intraduodenal route by LC-MS/MS method; assay type: ADME, organism-based, Canis lupus familiaris, Plasma; set-up: time < 8 hr, dose 10 mg/kg, route intraduodenal; details: in vivo, other; outline: as §1
[11] = tested on: Canis familiaris; assay: Oral bioavailability in fasted Beagle dog assessed as ertapenem level at 10 mg/kg dosed through intraduodenal route by LC-MS/MS method; assay type: ADME, organism-based, Canis lupus familiaris; details: in vivo; outline: as §3
[12] = tested on: Rattus norvegicus; assay: AUC (0 to 8 hrs) in fasted Sprague-Dawley rat assessed as ertapenem level at 4.41 mg/kg dosed through intraduodenal route by LC-MS/MS method; assay type: ADME, organism-based, Plasma; set-up: time < 8 hr, dose 4.41 mg/kg, route intraduodenal; details: in vivo, other; outline: as §1
[13] = tested on: Canis familiaris; assay: AUC (0 to 8 hrs) in fasted Beagle dog assessed as 8-OH, C-3 ester level at 10 mg/kg dosed through intraduodenal route by LC-MS/MS method; assay type: ADME, organism-based, Canis lupus familiaris, Plasma; set-up: time < 8 hr, dose 10 mg/kg, route intraduodenal; details: in vivo, other; outline: as §1
[14] = tested on: Rattus norvegicus; assay: AUC (0 to 8 hrs) in fasted Sprague-Dawley rat assessed as 8-OH, benzoate ester level at 4.41 mg/kg dosed through intraduodenal route by LC-MS/MS method; assay type: ADME, organism-based, Plasma; set-up: time < 8 hr, dose 4.41 mg/kg, route intraduodenal; details: in vivo, other; outline: as §1
[15] = tested on: Rattus norvegicus; assay: AUC (0 to 8 hrs) in fasted Sprague-Dawley rat assessed as ertapenem level at 10 mg/kg dosed through intraduodenal route by LC-MS/MS method; assay type: ADME, organism-based, Plasma; set-up: time < 8 hr, dose 10 mg/kg, route intraduodenal; details: in vivo, other; outline: as §1
[16] = tested on: Canis familiaris; assay: AUC (0 to 8 hrs) in fasted Beagle dog assessed as ertapenem level at 1 mg/kg, iv by LC-MS/MS method; assay type: ADME, organism-based, Canis lupus familiaris, Plasma; set-up: time < 8 hr, dose 1 mg/kg, route intravenous; details: in vivo
[17] = tested on: Canis familiaris; assay: AUC (0 to 8 hrs) in fasted Beagle dog assessed as ertapenem level at 10 mg/kg dosed through intraduodenal route by LC-MS/MS method; assay type: ADME, organism-based, Canis lupus familiaris, Plasma; set-up: time < 8 hr, dose 10 mg/kg, route intraduodenal; details: in vivo, other; outline: as §1
[18] = Stability in human plasma assessed as compound remaining at 50 uM at 37 degC after 60 mins by LC-MS/MS method; assay type: ADME, cell-free; details: read-out: Stability
Outline: (§4)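 Prodrugs were incubated in rat or human plasma for 60 min. Disappearance of prodrug and concomitant appearance of ertapenem were followed by LC-MS/MS, and in selected cases monoesters from partial hydrolysis were also monitored. Ertapenem itself was incubated the same way as a control.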

[19] = tested on: Rattus norvegicus; assay: Oral bioavailability in fasted Sprague-Dawley rat assessed as ertapenem and monoetser metabolites level at 10 mg/kg dosed through intraduodenal route by LC-MS/MS method; assay type: ADME, organism-based; details: in vivo; outline: as §2
[20] = Stability in rat plasma assessed as compound remaining at 50 uM at 37 degC after 60 mins by LC-MS/MS method; assay type: ADME, cell-free; details: read-out: Stability; outline: as §4
[21] = AUC (0 to 8 hrs) in fasted Sprague-Dawley rat at 1 mg/kg, iv by LC-MS/MS method; assay type: ADME, organism-based; set-up: time < 8 hr, dose 1 mg/kg, route intravenous; details: plasma
[22] = tested on: Rattus norvegicus; assay: Oral bioavailability in fasted Sprague-Dawley rat assessed as ertapenem level at 10 mg/kg dosed through intraduodenal route by LC-MS/MS method; assay type: ADME, organism-based; details: in vivo; outline: as §3
[23] = tested on: Canis familiaris; assay: AUC (0 to 8 hrs) in fasted Beagle dog assessed as 8-OH, C-3 ester level at 6.18 mg/kg dosed through intraduodenal route by LC-MS/MS method; assay type: ADME, organism-based, Canis lupus familiaris, Plasma; set-up: time < 8 hr, dose 6.18 mg/kg, route intraduodenal; details: in vivo, other; outline: as §1
[24] = tested on: Canis familiaris; assay: AUC (0 to 8 hrs) in fasted Beagle dog assessed as 8-OH, benzoate ester level at 6.18 mg/kg dosed through intraduodenal route by LC-MS/MS method; assay type: ADME, organism-based, Canis lupus familiaris, Plasma; set-up: time < 8 hr, dose 6.18 mg/kg, route intraduodenal; details: in vivo, other; outline: as §1
[25] = tested on: Canis familiaris; assay: Oral bioavailability in fasted Beagle dog assessed as assessed as ertapenem and monoetser metabolites level at 6.18 mg/kg dosed through intraduodenal route by LC-MS/MS method; assay type: ADME, organism-based, Canis lupus familiaris; details: in vivo; outline: as §2
[26] = AUC (0 to 8 hrs) in fasted Sprague-Dawley rat at 10 mg/kg dosed through intraduodenal route by LC-MS/MS method; assay type: ADME, organism-based, Plasma; set-up: time < 8 hr, dose 10 mg/kg, route intraduodenal; details: Sprague-Dawley, plasma; outline: as §1
[27] = Oral drug absorption in fasted Beagle dog at 6.18 mg/kg dosed through intraduodenal route by LC-MS/MS method; assay type: ADME, organism-based, Canis lupus familiaris; set-up: dose 6.18 mg/kg, route intraduodenal; details: in vivo; outline: as §2
[28] = tested on: Canis familiaris; assay: Oral bioavailability in fasted Beagle dog assessed as ertapenem level at 6.18 mg/kg dosed through intraduodenal route by LC-MS/MS method; assay type: ADME, organism-based, Canis lupus familiaris; details: in vivo; outline: as §3
[29] = AUC (0 to 8 hrs) in fasted Beagle dog at 6.18 mg/kg dosed through intraduodenal route by LC-MS/MS method; assay type: ADME, organism-based, Canis lupus familiaris; set-up: time < 8 hr, dose 6.18 mg/kg, route intraduodenal; details: plasma; outline: as §1
[30] = tested on: Canis familiaris; assay: AUC (0 to 8 hrs) in fasted Beagle dog assessed as ertapenem level at 6.18 mg/kg dosed through intraduodenal route by LC-MS/MS method; assay type: ADME, organism-based, Canis lupus familiaris, Plasma; set-up: time < 8 hr, dose 6.18 mg/kg, route intraduodenal; details: in vivo, other; outline: as §1

AUC(0-t) at 8 h [1]: 0.06 µM·h
remaining at 3 h, 50 µM [2]: > 95%
remaining at 3 h, 50 µM [3]: > 95%
F [4]: 31.3%
AUC [5]: 0.1 µM·h
AUC [6]: 5 µM·h
degraded at 1 h, 1 µM [7]: > 25%
F [8]: 6.6%
F [9]: 5%
AUC [10]: 3.3 µM·h
F [11]: 18.1%
AUC [12]: 1.5 µM·h
AUC [13]: 2.2 µM·h
AUC [14]: 0.4 µM·h
Structure (SMILES): CCOC(=O)C1=C(S[C@@H]2CN[C@H](C(=O)Nc3cccc(C(=O)OCC)c3)C2)[C@H](C)[C@@H]2[C@@H]([C@@H](C)O)C(=O)N12

remaining at 3 h, 50 µM [2]: > 95%
remaining at 3 h, 50 µM [3]: > 95%
AUC [15]: 0.5 µM·h
AUC [16]: 8.9 µM·h
AUC [17]: 1.4 µM·h
degraded at 1 h, 1 µM [7]: > 25%
remaining at 1 h, 50 µM [18]: 100%
F [19]: 0.7%
remaining at 1 h, 50 µM [20]: 100%
AUC(0-t) at 8 h [21]: 7.8 µM·h
F [22]: 0.7%
Structure (SMILES): C[C@@H](O)[C@H]1C(=O)N2C(C(=O)[O-])=C(S[C@@H]3CN[C@H](C(=O)Nc4cccc(C(=O)O)c4)C3)[C@H](C)[C@H]12.O.[Na+]

AUC [23]: 0.2 µM·h
remaining at 3 h, 50 µM [2]: > 95%
remaining at 3 h, 50 µM [3]: > 95%
AUC [15]: < 0.1 µM·h
AUC [24]: 0.3 µM·h
F [25]: 5.1%
degraded at 1 h, 1 µM [7]: > 25%
AUC(0-t) at 8 h [26]: 0.09 µM·h
remaining at 1 h, 50 µM [18]: 16%
F [19]: 0.1%
Fa [27]: 5.1%
F [28]: 0.5%
AUC(0-t) at 8 h [29]: 1.6 µM·h
AUC [30]: 0.2 µM·h
remaining at 1 h, 50 µM [20]: 0%
F [22]: < 0.1%
Structure (SMILES): CC(C)OC(=O)C1=C(S[C@@H]2CN[C@H](C(=O)Nc3cccc(C(=O)OC(C)C)c3)C2)[C@H](C)[C@@H]2[C@@H]([C@@H](C)O)C(=O)N12
